The values below come from ChEMBL document CHEMBL4428073, “Design, Synthesis, and Bioactivation of O-Glycosylated Prodrugs of the Natural Nitric Oxide Precursor N(ω)-Hydroxy-l-arginine” (J Med Chem, 2016).

Data set [1] can be described thus: Chemical stability in 10 mM potassium phosphate buffer at 250 uM at pH 7.4 incubated up to 24 hrs at 37 degC by HPLC analysis. Format: physicochemical. Conditions: pH 7.4, 24 h. A digest of the protocol: (§1)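 Compound at 250 µM in 10 mM potassium phosphate buffer at pH 2.0, 7.4 or 9.0, 37 °C. Samples taken at 3, 6 and 24 h, diluted 1:1 with 100 mM potassium phosphate pH 7.4. Analysed by HPLC after o-phthalaldehyde derivatization: RP18 column at 37 °C, fluorescence detection (ex 338 nm, em 425 nm).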

The nature of data set [2]: Prodrug activation assessed as almond beta-glucosidase-mediated Nomega-hydroxy-L-arginine formation at 500 uM measured up to 150 mins by HPLC analysis. The note with it: prunus dulcis, 2.5 h. A digest of the protocol:
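β-Glucosidase (recombinant, almond; 33 U/mL) pre-incubated 3 min at 37 °C in 50 mM triethanolamine pH 7.0. Reaction started with prodrug (500 µM). Aliquots at 0, 15, 45, 90 and 150 min quenched with equal volume ice-cold MeOH, then centrifuged. Supernatant analysed by o-phthalaldehyde/fluorescence HPLC. No-enzyme controls run alongside. Mean ± SD, n = 2-3.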

Data set [3] is described as follows: Chemical stability in 10 mM potassium phosphate buffer at 250 uM at pH 9 incubated up to 24 hrs at 37 degC by HPLC analysis. In kind it is physicochemical. The note with it: pH 9, 24 h. In a few lines: as §1
In data set [4] the target is Beta-galactosidase (Escherichia coli, UniProt Q8VNN2). Kind of data set: Prodrug activation assessed as recombinant Escherichia coli beta-galactosidase-mediated Nomega-hydroxy-L-arginine formation at 500 uM measured up to 150 mins by HPLC analysis. Conditions: 2.5 h. In a few lines: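 Recombinant E. coli β-galactosidase (25 U/mL) pre-incubated 3 min at 37 °C in 50 mM triethanolamine pH 7.0, then prodrug added at 500 µM. Samples at 0, 15, 45, 90 and 150 min stopped with ice-cold MeOH, centrifuged and analysed by o-phthalaldehyde/fluorescence HPLC. No-enzyme controls included.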

In data set [5] the target is T1, Nitric oxide synthase, inducible (Mus musculus, UniProt P29477).
T1 sequence (P29477 whole entry): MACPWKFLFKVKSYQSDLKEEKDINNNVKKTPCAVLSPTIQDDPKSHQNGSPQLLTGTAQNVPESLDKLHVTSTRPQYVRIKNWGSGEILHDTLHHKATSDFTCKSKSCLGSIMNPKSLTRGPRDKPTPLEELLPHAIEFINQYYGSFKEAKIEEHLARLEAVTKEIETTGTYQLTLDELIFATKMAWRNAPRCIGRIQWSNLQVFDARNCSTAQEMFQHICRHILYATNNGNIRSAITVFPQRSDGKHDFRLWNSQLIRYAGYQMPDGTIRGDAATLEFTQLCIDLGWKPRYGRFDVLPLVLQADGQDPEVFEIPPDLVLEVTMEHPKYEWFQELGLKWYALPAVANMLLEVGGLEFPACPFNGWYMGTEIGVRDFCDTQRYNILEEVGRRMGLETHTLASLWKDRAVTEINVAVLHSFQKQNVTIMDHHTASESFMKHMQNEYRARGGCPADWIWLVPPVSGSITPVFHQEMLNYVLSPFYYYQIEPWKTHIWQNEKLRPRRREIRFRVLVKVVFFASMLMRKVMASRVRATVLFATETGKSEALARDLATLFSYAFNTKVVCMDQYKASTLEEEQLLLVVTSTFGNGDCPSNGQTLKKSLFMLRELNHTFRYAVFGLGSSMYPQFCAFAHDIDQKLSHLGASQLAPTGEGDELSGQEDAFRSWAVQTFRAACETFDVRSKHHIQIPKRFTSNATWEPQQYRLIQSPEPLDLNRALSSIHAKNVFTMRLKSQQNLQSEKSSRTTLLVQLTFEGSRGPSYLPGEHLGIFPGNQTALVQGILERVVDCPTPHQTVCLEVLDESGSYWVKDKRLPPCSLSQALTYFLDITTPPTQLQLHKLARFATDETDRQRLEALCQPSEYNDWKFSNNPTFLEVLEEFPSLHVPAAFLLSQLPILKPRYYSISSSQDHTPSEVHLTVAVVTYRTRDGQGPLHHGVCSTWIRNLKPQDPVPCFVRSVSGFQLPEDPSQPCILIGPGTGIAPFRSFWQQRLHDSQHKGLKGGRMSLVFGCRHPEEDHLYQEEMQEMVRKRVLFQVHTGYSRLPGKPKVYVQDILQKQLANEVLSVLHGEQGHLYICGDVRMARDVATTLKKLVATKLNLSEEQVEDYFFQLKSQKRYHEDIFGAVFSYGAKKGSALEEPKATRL
Kind of data set: Prodrug activation in LPS-stimulated mouse […] cells assessed as iNOS-mediated Nomega-hydroxy-L-arginine formation by measuring increase in NO release at 1 mM incubated for 2.5 hrs by Hoechst 33342/DAF-FM-DA staining based fluorescence microscopic analysis. Conditions: 1000 µM. A digest of the protocol:
(§2)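 Washed into arginine/lysine-free DMEM with 2% FBS. Compound 1 mM final from DPBS++ stock, 150 min (L-NAME co-incubated where stated). Then 5 µM DAF-FM-DA plus 10 µM Hoechst 15 min. Six images per well, triplicate wells. Cell-normalized intensity minus DPBS++ control, scaled to reference substrate = 100%. Mean ± SEM.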

The nature of data set [6]: Prodrug activation assessed as porcine liver carboxylesterase/recombinant Escherichia coli beta-galactosidase-mediated Nomega-hydroxy-L-arginine formation by measuring NO release at 500 uM preincubated for 150 mins followed by recombinant mouse iNOS and NADPH addition incubated for 30 mins followed by LDH and sodium pyruvate addition measured after 15 mins by Griess assay. The note with it: 0.5 h.

Data set [7] is described as follows: Chemical stability in 10 mM potassium phosphate buffer at 250 uM at pH 2 incubated up to 24 hrs at 37 degC by HPLC analysis. Conditions: pH 2, 24 h. Format: physicochemical. In a few lines: as §1
A short description of data set [8]: Half life in 10 mM potassium phosphate buffer at 250 uM at pH 9 at 37 degC by HPLC analysis. In kind it is physicochemical. A digest of the protocol: (§3)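 Half-life from incubations at 250 µM in 10 mM potassium phosphate buffer, 37 °C, pH 7.4 or 9.0. Sampling at 3, 6 and 24 h. HPLC of o-phthalaldehyde derivatives with fluorescence detection (ex 338 nm, em 425 nm).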

The nature of data set [9]: Half life in 10 mM potassium phosphate buffer at 250 uM at pH 7.4 at 37 degC by HPLC analysis. Format: physicochemical. In a few lines:
as §3

The target of data set [10] is T1, Nitric oxide synthase, inducible. Kind of data set: Prodrug activation in LPS-stimulated mouse […] cells assessed as iNOS-mediated Nomega-hydroxy-L-arginine formation by measuring increase in NO release at 1 mM incubated for 2.5 hrs in presence of NOS inhibitor L-NAME by Hoechst 33342/DAF-FM-DA staining based fluorescence microscopic analysis. Conditions: 1000 µM. In a few lines:
as §2

Data set [11] concerns the target T2, Nitric oxide synthase, inducible (Mus musculus) (UniProt P29477).
T2 sequence (whole entry): T1 sequence (P29477 whole entry)
Kind of data set: Substrate activity at recombinant mouse iNOS assessed as increase in NO release incubated for 30 mins in presence of NADPH followed by LDH and sodium pyruvate addition measured after 15 mins by Griess assay.

Data set [12] concerns J774.A1. Kind of data set: Toxicity in mouse […] cells assessed as reduction in cell proliferation up to 1 mM after 2.5 hrs by Hoechst 33342/DAF-FM-DA staining based fluorescence microscopic analysis. Conditions: j774.a1, 2.5 h. A digest of the protocol: (§4)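 Stained with Hoechst 33342 and DAF-FM-DA, then imaged by automated fluorescence microscopy (about 1000 cells per well). Cell shape, blebbing, apoptosis and cell numbers judged against DPBS++ vehicle controls.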

The target of data set [13] is T2, Nitric oxide synthase, inducible (Mus musculus). Put plainly: Substrate activity at iNOS in LPS-stimulated mouse J744A.1 cells assessed as increase in NO release at 1 mM incubated for 2.5 hrs by Hoechst 33342/DAF-FM-DA staining based fluorescence microscopic analysis. A digest of the protocol: as §2
Data set [14] deals with J774.A1. Put plainly: Toxicity in mouse […] cells assessed as changes in cell shape up to 1 mM after 2.5 hrs by Hoechst 33342/DAPI/GFP staining based fluorescence microscopic analysis. The note with it: j774.a1, 2.5 h. A digest of the protocol:
as §4

In data set [15] the test system is J774.A1. Kind of data set: Toxicity in mouse […] cells assessed as induction of apoptosis up to 1 mM after 2.5 hrs by Hoechst 33342/DAPI/GFP staining based fluorescence microscopic analysis. Format: cell-based. Conditions: j774.a1, 2.5 h. In a few lines: as §4
The test system of data set [16] is J774.A1. Put plainly: Toxicity in mouse […] cells assessed as appearance of cell blebbing up to 1 mM after 2.5 hrs by Hoechst 33342/DAPI/GFP staining based fluorescence microscopic analysis. Conditions: j774.a1, 2.5 h. In a few lines: as §4
Data set [17] in a line: Prodrug activation assessed as porcine liver carboxylesterase/beta-galactosidase-mediated Nomega-hydroxy-L-arginine formation at 500 uM measured up to 150 mins by HPLC analysis. Further details: species or system Sus scrofa. Conditions: pig, 2.5 h. In a few lines: (§5)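 Porcine liver carboxylesterase (133 U/mL) plus β-galactosidase (33 U/mL) pre-incubated 3 min at 37 °C in 50 mM triethanolamine pH 7.0. Started with prodrug at 500 µM. Samples at 0–150 min quenched with cold MeOH, centrifuged and analysed by o-phthalaldehyde/fluorescence HPLC. No-enzyme controls included.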

The target of data set [18] is T3, Liver carboxylesterase (Sus scrofa, UniProt Q29550).
T3 sequence (Q29550 whole entry): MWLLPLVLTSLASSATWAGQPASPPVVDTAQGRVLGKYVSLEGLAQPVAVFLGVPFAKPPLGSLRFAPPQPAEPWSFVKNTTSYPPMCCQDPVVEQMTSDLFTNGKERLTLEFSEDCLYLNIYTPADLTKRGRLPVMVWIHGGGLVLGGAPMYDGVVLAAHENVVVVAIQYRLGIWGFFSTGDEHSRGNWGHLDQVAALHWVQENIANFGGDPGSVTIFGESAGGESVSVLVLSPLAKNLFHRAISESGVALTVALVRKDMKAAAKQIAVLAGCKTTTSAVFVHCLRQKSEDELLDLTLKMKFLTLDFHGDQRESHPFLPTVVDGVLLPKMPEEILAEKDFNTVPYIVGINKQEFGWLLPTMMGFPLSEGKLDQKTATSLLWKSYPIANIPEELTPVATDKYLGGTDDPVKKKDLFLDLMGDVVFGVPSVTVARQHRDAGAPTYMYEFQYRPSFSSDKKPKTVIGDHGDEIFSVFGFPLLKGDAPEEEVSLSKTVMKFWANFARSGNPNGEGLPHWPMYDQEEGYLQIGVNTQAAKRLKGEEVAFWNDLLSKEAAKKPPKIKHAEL
Kind of data set: Prodrug activation assessed as porcine liver carboxylesterase-mediated Sodium Nomega-(beta-D-Galactopyranos-1-yloxy)-L-arginine formation at 500 uM measured up to 150 mins by HPLC analysis. Conditions: pig, 2.5 h. In a few lines:
as §5

The source made the active and inactive calls. No cut-off for these calls is given here.

Sequence of Beta-galactosidase (Q8VNN2 whole entry): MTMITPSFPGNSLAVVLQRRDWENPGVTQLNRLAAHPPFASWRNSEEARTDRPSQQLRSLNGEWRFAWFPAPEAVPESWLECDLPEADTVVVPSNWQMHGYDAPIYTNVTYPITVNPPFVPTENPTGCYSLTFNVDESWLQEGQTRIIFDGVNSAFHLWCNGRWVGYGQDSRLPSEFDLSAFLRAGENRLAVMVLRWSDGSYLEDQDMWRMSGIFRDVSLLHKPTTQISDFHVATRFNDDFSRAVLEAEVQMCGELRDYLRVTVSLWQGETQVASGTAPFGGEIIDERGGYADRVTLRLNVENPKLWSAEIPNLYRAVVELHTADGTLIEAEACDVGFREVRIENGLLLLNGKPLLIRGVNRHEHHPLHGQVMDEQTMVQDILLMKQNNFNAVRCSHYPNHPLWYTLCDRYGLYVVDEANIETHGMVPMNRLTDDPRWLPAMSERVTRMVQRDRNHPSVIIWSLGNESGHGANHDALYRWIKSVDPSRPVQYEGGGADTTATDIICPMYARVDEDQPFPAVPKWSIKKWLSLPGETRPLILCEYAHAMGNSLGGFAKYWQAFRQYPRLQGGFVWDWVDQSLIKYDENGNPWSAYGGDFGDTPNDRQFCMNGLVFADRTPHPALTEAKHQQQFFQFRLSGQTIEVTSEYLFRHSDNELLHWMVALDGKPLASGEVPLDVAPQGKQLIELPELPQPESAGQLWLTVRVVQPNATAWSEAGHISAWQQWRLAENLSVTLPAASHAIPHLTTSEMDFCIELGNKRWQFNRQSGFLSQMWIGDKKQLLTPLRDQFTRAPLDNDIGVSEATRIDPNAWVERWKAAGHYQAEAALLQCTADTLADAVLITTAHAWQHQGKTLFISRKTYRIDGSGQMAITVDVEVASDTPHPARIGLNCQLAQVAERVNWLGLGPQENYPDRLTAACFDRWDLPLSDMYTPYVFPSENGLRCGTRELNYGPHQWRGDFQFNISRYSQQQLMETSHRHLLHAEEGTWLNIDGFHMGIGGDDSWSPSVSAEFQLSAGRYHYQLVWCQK

In the case of `N/C(=N\O[C@@H]1O[C@H](CO)[C@H](O)[C@H](O)[C@H]1O)NCCC[C@H](N)C(=O)[O-].[Na+]`, the Stability entry in data set [1], in data set [3] and in data set [7] was “Stable” each time. Besides, the Drug metabolism result in [2] is reported as “Metabolite_Detected”; in data set [4] it was “Metabolite_Detected”; in data set [5], “Metabolite_Notdetected”; in data set [6], “Metabolite_Detected”.

Regarding `CC(=O)OC[C@H]1O[C@@H](O/N=C(\N)NCCC[C@H](N)C(=O)O)[C@H](OC(C)=O)[C@@H](OC(C)=O)[C@H]1OC(C)=O.Cl.Cl`, the half-life at 250 µM in data set [8] and in data set [9] was above 24 h each time. Moreover, the Drug metabolism result in data set [4] and in [5] was “Metabolite_Notdetected” each time.

Regarding `CCOC(=O)[C@@H](N)CCCN/C(N)=N/O[C@@H]1O[C@H](CO)[C@@H](O)[C@H](O)[C@H]1O.Cl.Cl`, the figures for the Drug metabolism entry in data set [10] and in data set [5] were “Metabolite_Notdetected” and “Metabolite_Detected”, respectively.

Turning to `N=C(NO)NCCC[C@H](N)C(=O)O`, the outcome in data set [11] and in data set [13] was Active. Moreover, the Activity entry in data set [12], in [14], in data set [15] and in [16] was “Non-Toxic” throughout.

For the compound `CCOC(=O)[C@@H](N)CCCN/C(N)=N/O[C@@H]1O[C@H](COC(C)=O)[C@H](OC(C)=O)[C@H](OC(C)=O)[C@H]1OC(C)=O.Cl.Cl`, in data set [10], the Drug metabolism result is recorded as “Metabolite_Notdetected”.

On to `CC(=O)OC[C@H]1O[C@@H](O/N=C(\N)NCCC[C@H](N)C(=O)O)[C@H](OC(C)=O)[C@@H](OC(C)=O)[C@@H]1OC(C)=O.Cl.Cl`, for which the Drug metabolism entry is listed as “Metabolite_Detected” in data set [2], “Metabolite_Notdetected” in data set [10] and “Metabolite_Detected” in [5].

As for `CCOC(=O)[C@@H](N)CCCN/C(N)=N/O[C@@H]1O[C@H](CO)[C@H](O)[C@H](O)[C@H]1O.Cl.Cl`, the half-life at 250 µM in [8] and in [9] was 10 to 12 h in each case. Further, the Drug metabolism entry in data set [5] is listed as “Metabolite_Notdetected”; in data set [6], “Metabolite_Detected”; in [17], “Metabolite_Detected”; in data set [18], “Metabolite_Detected”.

`N/C(=N\O[C@@H]1O[C@H](CO)[C@@H](O)[C@H](O)[C@H]1O)NCCC[C@H](N)C(=O)[O-].[Na+]`: the results for the Drug metabolism entry in data set [2], in [10] and in [5] were “Metabolite_Detected”, “Metabolite_Notdetected” and “Metabolite_Detected”, respectively.

As for `CCOC(=O)[C@@H](N)CCCN/C(N)=N/O[C@@H]1O[C@H](COC(C)=O)[C@@H](OC(C)=O)[C@H](OC(C)=O)[C@H]1OC(C)=O.Cl.Cl`, the Drug metabolism result in [10] is “Metabolite_Notdetected”; in [5] it was “Metabolite_Detected”.
